Test results from ChEMBL document CHEMBL4725282, “Discovery of a Conformationally Constrained Oxazolidinone with Improved Safety and Efficacy Profiles for the Treatment of Multidrug-Resistant Tuberculosis” (J Med Chem, 2020).

Experiments:
[1] = Stability in human liver microsome at 1 uM measured after 30 mins in absence of NADPH by LC-MS/MS analysis; assay type: ADME; conditions: liver microsomes, read-out: Stabilty
Procedure, shortened: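 Liver microsomes (male CD-1 mouse or pooled human), 1 mg/mL protein, compound 1 µM, 37°C with shaking. Started with 1 mM NADPH or run without cofactor. Quenched with ice-cold ACN/MeOH containing internal standard. Parent quantified by LC-MS/MS; 30 min concentration normalised to time zero.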

Cytochrome P450 3A4 = Cytochrome P450 3A4 (Homo sapiens, UniProt P08684); experiment: Inhibition of CYP3A4 in human liver microsomes after 20 mins by LC-MS/MS analysis; assay type: ADME
Procedure, shortened: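 Human liver microsomes (0.2 mg/mL) in phosphate buffer, 20 min incubation with compound at 0.1-50 μM alongside isoform-specific substrates and a positive control. Substrate remaining monitored by LC-MS/MS at each concentration; IC50 derived.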

[2] = system: Mycobacterium tuberculosis; experiment: Antitubercular activity against Mycobacterium tuberculosis H37Rv infected in Balb/c mouse assessed as lung bacterial burden by measuring colony forming unit at 100 mg/kg/day, po administered via gavage 5 times per week for 3 weeks starting from 10 days post-infection and measured 24 hrs post last dose (reference value: 7.102 +/- 0.152 log10CFU); assay type: functional; conditions: time 22 day
Procedure, shortened: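 Female SPF BALB/c mice, 6 per group, aerosol-infected with M. tuberculosis H37Rv to deposit 50-100 bacilli per lung. Compound suspended in 0.5% CMC, given by oral gavage from day 10 post-infection, 5 times per week for 3 weeks; controls got 0.5% CMC. Lungs harvested the day after the last dose, homogenised, diluted in HBSS, plated on 7H11 agar in duplicate, incubated 3 weeks at 37 °C. Result expressed as mean log10 CFU; t-test versus control.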

[3] = Toxicity in Mycobacterium tuberculosis H37Rv infected Balb/c mouse assessed as change in body weight at 100 mg/kg/day, po administered via gavage 5 times per week for 3 weeks starting from 10 days post-infection (reference value: 21.29 +/- 0.84 g); assay type: organism-based; conditions: in vivo, 504 h, time 21 day
[4] = Toxicity in female Sprague-Dawley rat assessed as body weight loss at 50 to 450 mg/kg/day, po administered for 4 weeks measured at 1 week interval; assay type: organism-based; conditions: in vivo, 672 h, dose 50-450 mg/kg/day
Procedure, shortened: (§1)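 SD rats, 6-7 weeks, 12 male and 12 female per group. Oral dosing once daily at 50, 150 or 450 mg/kg/day or vehicle for 4 weeks, then 2-week recovery. 8 per sex dissected after last dose, remaining 4 per sex after 14-day recovery. Body weight, urine, food intake and clinical signs monitored.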

[5] = Toxicity in female Sprague-Dawley rat assessed as ophthalmic changes at 50 to 450 mg/kg/day, po administered for 4 weeks measured post last dose; assay type: organism-based; conditions: in vivo, 672 h, dose 50-450 mg/kg/day
Procedure, shortened: (§2)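 SD rats, 6-7 weeks old (96 in total), split into vehicle, 50, 150 and 450 mg/kg/day groups of 12 females and 12 males each, given oral doses once daily for 4 weeks, then 2 weeks of recovery. Mortality, body weight, food intake, eyes, urine and neuropsychic signs were observed. Organ and bone marrow histopathology was done on 8 rats per sex per group after the last dose and on the remaining 4 per sex after 14 days of recovery.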

[6] = Toxicity in female Sprague-Dawley rat assessed as changes in neuropsychic symptoms at 50 to 450 mg/kg/day, po administered for 4 weeks measured during last 24 hrs of treatment period; assay type: organism-based; conditions: in vivo, 672 h, dose 50-450 mg/kg/day; procedure, shortened: as §2
[7] = Toxicity in female Sprague-Dawley rat assessed as histopathological changes in bone marrow at 450 mg/kg/day, po administered for 4 weeks measured post last dose; assay type: organism-based; conditions: in vivo, 672 h; procedure, shortened: as §2
[8] = Toxicity in female Sprague-Dawley rat assessed as abnormalities in urine at 50 to 450 mg/kg/day, po administered for 4 weeks followed by 2 week recovery period measured within last 7 days of recover period; assay type: organism-based; conditions: in vivo, 672 h, dose 50-450 mg/kg/day; procedure, shortened: as §1
[9] = Toxicity in female Sprague-Dawley rat assessed as changes in neuropsychic symptoms at 50 to 450 mg/kg/day, po administered for 4 weeks followed by 2 week recovery period measured during last 24 hrs of recovery period; assay type: organism-based; conditions: in vivo, 672 h, dose 50-450 mg/kg/day; procedure, shortened: as §2
[10] = Toxicity in female Sprague-Dawley rat assessed as histopathological changes in bone marrow at 450 mg/kg/day, po administered for 4 weeks followed by 2 week recovery period; assay type: organism-based; conditions: in vivo, 672 h; procedure, shortened: as §2
[11] = Toxicity in male Sprague-Dawley rat assessed as mortality at 50 to 450 mg/kg/day, po administered for 4 weeks followed by 2 week recovery period; assay type: organism-based; conditions: in vivo, 672 h, dose 50-450 mg/kg/day
[12] = Toxicity in male Sprague-Dawley rat assessed as body weight loss at 50 to 450 mg/kg/day, po administered for 4 weeks followed by 2 week recovery period measured at 1 week interval; assay type: organism-based; conditions: in vivo, 672 h, dose 50-450 mg/kg/day; procedure, shortened: as §2
[13] = Toxicity in male Sprague-Dawley rat assessed as ophthalmic changes at 50 to 450 mg/kg/day, po administered for 4 weeks followed by 2 week recovery period; assay type: organism-based; conditions: in vivo, 1008 h, dose 50-450 mg/kg/day, time 6 weeks
[14] = Toxicity in male Sprague-Dawley rat assessed as ophthalmic changes at 50 to 450 mg/kg/day, po administered for 4 weeks measured within 7 days of post last dose; assay type: organism-based; conditions: in vivo, 672 h, dose 50-450 mg/kg/day
[15] = Toxicity in female Sprague-Dawley rat assessed as change in white blood cell count at 50 mg/kg/day, po administered for 4 weeks followed by 2 week recovery period (Rvb =3.61 +/- 0.75 10^9/L); assay type: organism-based; conditions: in vivo, 672 h
[16] = Toxicity in male Sprague-Dawley rat assessed as change in hemoglobin count at 50 mg/kg/day, po administered for 4 weeks followed by 2 week recovery period (Rvb =144 +/- 5 g/L); assay type: organism-based; conditions: in vivo, 672 h
[17] = Toxicity in female Sprague-Dawley rat assessed as change in neutrophil level at 50 mg/kg/day, po administered for 4 weeks followed by 2 week recovery period (Rvb =18.5 +/- 5.3 %); assay type: organism-based; conditions: in vivo, 672 h
[18] = Toxicity in female Sprague-Dawley rat assessed as change in red blood cell count at 150 mg/kg/day, po administered for 4 weeks followed by 2 week recovery period (Rvb =7.32 +/- 0.20 10^12/L); assay type: organism-based; conditions: in vivo, 672 h
[19] = Toxicity in male Sprague-Dawley rat assessed as change in platelet count at 150 mg/kg/day, po administered for 4 weeks followed by 2 week recovery period (Rvb =1077 +/- 117 10^9/L); assay type: organism-based; conditions: in vivo, 672 h
[20] = Toxicity in female Sprague-Dawley rat assessed as change in mean platelet volume at 150 mg/kg/day, po administered for 4 weeks followed by 2 week recovery period (Rvb =7.1 +/- 0.5 fL); assay type: organism-based; conditions: in vivo, 672 h
[21] = Toxicity in female Sprague-Dawley rat assessed as change in mean corpuscular hemoglobin at 150 mg/kg/day, po administered for 4 weeks followed by 2 week recovery period (Rvb =18.5 +/- 0.6 pg); assay type: organism-based; conditions: in vivo, 672 h
[22] = Toxicity in male Sprague-Dawley rat assessed as change in mean corpuscular hemoglobin at 450 mg/kg/day, po administered for 4 weeks followed by 2 week recovery period (Rvb =18.3 +/- 0.4 pg); assay type: organism-based; conditions: in vivo, 672 h
[23] = Toxicity in female Sprague-Dawley rat assessed as change in hematocrit level at 450 mg/kg/day, po administered for 4 weeks followed by 2 week recovery period (Rvb =41.1 +/- 1.4 %); assay type: organism-based; conditions: in vivo, 672 h
[24] = Toxicity in male Sprague-Dawley rat assessed as change in lymphocyte level at 450 mg/kg/day, po administered for 4 weeks followed by 2 week recovery period (Rvb =77.4 +/- 3.7 %); assay type: organism-based; conditions: in vivo, 672 h

Chain of Cytochrome P450 3A4 (P08684 whole entry, canonical isoform): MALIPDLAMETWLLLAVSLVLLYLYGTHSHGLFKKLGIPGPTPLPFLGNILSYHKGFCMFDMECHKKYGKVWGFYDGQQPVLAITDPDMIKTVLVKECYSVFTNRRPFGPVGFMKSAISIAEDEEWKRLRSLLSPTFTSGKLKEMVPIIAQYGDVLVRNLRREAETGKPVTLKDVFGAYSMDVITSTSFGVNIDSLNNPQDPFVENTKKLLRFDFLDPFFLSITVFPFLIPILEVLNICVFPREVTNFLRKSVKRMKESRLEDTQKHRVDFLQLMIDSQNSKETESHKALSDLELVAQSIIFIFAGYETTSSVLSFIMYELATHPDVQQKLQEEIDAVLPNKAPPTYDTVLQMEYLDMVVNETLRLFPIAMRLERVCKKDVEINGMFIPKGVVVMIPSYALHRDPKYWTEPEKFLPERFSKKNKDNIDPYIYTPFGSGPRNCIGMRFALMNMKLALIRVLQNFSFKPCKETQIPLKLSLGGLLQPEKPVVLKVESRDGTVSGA

Work on `CC(=O)NC[C@@H]1OC(=O)N2c3cc(F)c(N4CCSCC4)cc3OC[C@@H]12` yielded a remaining at 0.5 h, 1 µM [1] of 81.5%, an IC50 (Cytochrome P450 3A4) of over 50 µM and an Activity [2] of 1.954 log10CFU. For the same compound, the Activity [3] was 21.25 g, the Activity [4] was “Non-Toxic” and the Activity [5] was “Non-Toxic”. For the same compound, the Activity [6] was “Non-Toxic”, the Activity [7] was “Non-Toxic” and the Activity [8] was “Non-Toxic”. For the same compound, the Activity [9] was “Non-Toxic”, the Activity [10] was “Non-Toxic” and the Activity [11] was “Non-Toxic”. For the same compound, the Activity [12] was “Non-Toxic”, the Activity [13] was “Non-Toxic” and the Activity [14] was “Non-Toxic”. The Activity [15] was 4.2 10^9/L, the Activity [16] was 136 g/L and the Activity [17] was 14.8%. The Activity [18] was 6.61 10^12/L, the Activity [19] was 998 10^9/L and the Activity [20] was 7.4 fL. For the same compound, the Activity [21] was 18.8 pg, the Activity [22] was 18.7 pg and the Activity [23] was 36.9%. For the same compound, the Activity [24] was 80.7%.
